Nine compounds from ChEMBL document CHEMBL1155754, “Samioside, a new phenylethanoid glycoside with free-radical scavenging and antimicrobial activities from Phlomis samia” (J Nat Prod, 2001) can be followed below.

The structures appear in SMILES notation. ≈ marks a conversion by molar mass, not a printed value. Some results are limits rather than exact numbers.

What all share (type): functional
The test system of test [1] is Radical scavenging activity. The experiment in a line: Antioxidant activity assessed as DPPH free radical scavenging activity after 30 mins. Further details: concentration or dose not given beside the values. A digest of the protocol: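 Sample mixed with DPPH in ethanol and left 30 min at 37 °C. Optical density read at 515 nm. Ethanol replaced DPPH for the blank and DMSO replaced sample for the control. IC50 (amount scavenging 50% of DPPH) came from regression of average percent DPPH reduction against concentration, over three separate tests.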
Background: The DPPH test is a chemical assay of radical scavenging.

The subject of test [2] is Staphylococcus aureus. Description: Antimicrobial activity against Staphylococcus aureus ATCC 25923 by agar dilution method. The method in brief: (§1)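 Agar dilution against the listed ATCC bacterial strains. MIC taken as the lowest concentration preventing visible growth.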
A further test concerns Candida tropicalis. Description: Antimicrobial activity against Candida tropicalis ATCC 13801 by disk diffusion method. The method in brief:
(§2)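 Bauer-Kirby disk diffusion against the listed ATCC bacterial and Candida strains. Growth inhibition read as zone of inhibition diameter (mm). Three repeat experiments, reported as averages.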
In general terms: Agar diffusion results depend on both activity and mobility in agar.

For the next test, the system named is Candida albicans. The experiment in a line: Antimicrobial activity against Candida albicans ATCC 10231 by disk diffusion method. A digest of the protocol: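 Bauer-Kirby disk diffusion against Candida albicans ATCC 10231; experiments repeated three times, results expressed as average values (zone of inhibition).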
The next test relates to Nakaseomyces glabratus. The experiment in a line: Antimicrobial activity against Candida glabrata ATCC 28838 by disk diffusion method. The method in brief: as §2
Test [3] deals with Escherichia coli. Description: Antimicrobial activity against Escherichia coli ATCC 25922 by agar dilution method. A digest of the protocol:
as §1
On the technique in general: Agar dilution tests growth on a series of plates holding different concentrations.

In test [4] the test system is Staphylococcus epidermidis. Description: Antimicrobial activity against Staphylococcus epidermidis ATCC 12228 by agar dilution method. The method in brief: as §1
Test [5] relates to Klebsiella pneumoniae. The experiment in a line: Antimicrobial activity against Klebsiella pneumoniae ATCC 13883 by agar dilution method. A digest of the protocol:
as §1

Test [6] has as its system Pseudomonas aeruginosa. Description: Antimicrobial activity against Pseudomonas aeruginosa ATCC 27853 by agar dilution method. A digest of the protocol: as §1
The test system of test [7] is Staphylococcus epidermidis. Description: Antimicrobial activity against Staphylococcus epidermidis ATCC 12228 by disk diffusion method. The method in brief: as §2
Test [8] has as its system Staphylococcus aureus. Description: Antimicrobial activity against Staphylococcus aureus ATCC 25923 by disk diffusion method. The method in brief: as §2
In test [9] the test system is Pseudomonas aeruginosa. Description: Antimicrobial activity against Pseudomonas aeruginosa ATCC 27853 by disk diffusion method. The method in brief: as §2
Test [10] relates to Escherichia coli. Description: Antimicrobial activity against Escherichia coli ATCC 25922 by disk diffusion method. The method in brief:
as §2

Test [11] has as its system Klebsiella pneumoniae. Description: Antimicrobial activity against Klebsiella pneumoniae ATCC 13883 by disk diffusion method. A digest of the protocol: as §2
Test [12] concerns Enterobacter cloacae. The experiment in a line: Antimicrobial activity against Enterobacter cloacae ATCC 13047 by agar dilution method. A digest of the protocol:
as §1

Test [13] concerns Enterobacter cloacae. The experiment in a line: Antimicrobial activity against Enterobacter cloacae ATCC 13047 by disk diffusion method. The method in brief: as §2

For the compound `COc1cc(-c2cc(=O)c3c(O)cc(O)cc3o2)ccc1O`, the Activity in test [1] is under 40%.
For the compound `COc1ccc(-c2oc3cc(O)cc(O)c3c(=O)c2OC)cc1`, in test [1], the Activity is under 40%.
Regarding `O=c1cc(-c2ccc(O)cc2)oc2cc(O)cc(O)c12`, the Activity in test [1] was under 40%.
For orientation: MIC means the lowest concentration found to suppress growth. What is called IC50 is the concentration that gives 50% inhibition. Regarding `C[C@@H]1O[C@@H](O[C@@H]2[C@@H](O)[C@H](OCCc3ccc(O)c(O)c3)O[C@H](CO)[C@H]2OC(=O)/C=C/c2ccc(O)c(O)c2)[C@H](O)[C@H](O)[C@H]1O` [ACETOSIDE], the MIC against Staphylococcus aureus [2] worked out at 400 µg/mL (≈ 640 µM). Moreover, in test [1], the Activity was over 70% and the half-inhibitory concentration (IC50) came out at 48.9 µM.
Turning to `C[C@@H]1[C@H](O)[C@@H](C)/C=C/C=C/C=C/C=C/C=C/C=C/C=C/[C@H](O[C@@H]2O[C@H](C)[C@@H](O)[C@H](N)[C@@H]2O)C[C@@H]2O[C@](O)(C[C@@H](O)C[C@@H](O)[C@H](O)CC[C@@H](O)C[C@@H](O)CC(=O)O[C@H]1C)C[C@H](O)[C@H]2C(=O)O` [AMPHOTERICIN B], the figures for the “inhibition zone (IZ)” value with Candida tropicalis, in the test with Candida albicans and in the test with Nakaseomyces glabratus were 22 mm, 20 mm and 24 mm, respectively.
In the case of `O=C(O)/C=C/c1ccc(O)c(O)c1` [CAFFEIC ACID], in test [1], the half-maximal inhibitory concentration (IC50) was determined as 66.7 µM.
Still for that read-out and setting: the result for `O=C(O)c1cc(O)c(O)c(O)c1` [GALLIC ACID] reads 17.6 µM.
Regarding `CCN[C@@H]1C[C@H](N)[C@@H](O[C@H]2OC(CN)=CC[C@H]2N)[C@H](O)[C@H]1O[C@H]1OC[C@](C)(O)[C@H](NC)[C@H]1O` [NETILMICIN], the MIC worked out at 10 µg/mL (≈ 21 µM) against Escherichia coli [3]; 4 µg/mL (≈ 8.41 µM) in test [4]; 8 µg/mL (≈ 16.8 µM) against Klebsiella pneumoniae [5]; 8.8 µg/mL (≈ 18.5 µM) in the test on Pseudomonas aeruginosa [6]; 4 µg/mL (≈ 8.41 µM) with Staphylococcus aureus [2]; 8 µg/mL (≈ 16.8 µM) against Enterobacter cloacae [12]. Moreover, the “inhibition zone (IZ)” value in [7] worked out at 24 mm; with Staphylococcus aureus [8], 22 mm; with Pseudomonas aeruginosa [9], 20 mm; in the test with Escherichia coli [10] it was 23 mm; in the test on Klebsiella pneumoniae [11], 25 mm; with Enterobacter cloacae [13] it was 22 mm.
With `C[C@@H]1O[C@@H](O[C@@H]2[C@@H](O)[C@H](OCCc3ccc(O)c(O)c3)O[C@H](CO)[C@H]2OC(=O)/C=C/c2ccc(O)c(O)c2)[C@H](O)[C@H](O)[C@H]1O[C@@H]1OC[C@](O)(CO)[C@H]1O` [SAMIOSIDE], the “inhibition zone (IZ)” value in the test with Candida tropicalis was 10 mm; in test [7], 16 mm; in the test with Staphylococcus aureus [8], 12 mm; in the test on Pseudomonas aeruginosa [9], 10 mm; with Escherichia coli [10], 15 mm; with Candida albicans, 8 mm. The entries for the “inhibition zone (IZ)” value in the test on Nakaseomyces glabratus, in the test with Klebsiella pneumoniae [11] and in the test on Enterobacter cloacae [13] were 11 mm, 11 mm and 10 mm, respectively. Also, the MIC in the test with Escherichia coli [3] turned out to be 520 µg/mL (≈ 687 µM); in test [4], 480 µg/mL (≈ 634 µM); in the test with Klebsiella pneumoniae [5], 790 µg/mL (≈ 1040 µM); in the test on Pseudomonas aeruginosa [6] it was 850 µg/mL (≈ 1120 µM); against Staphylococcus aureus [2], 460 µg/mL (≈ 608 µM); with Enterobacter cloacae [12] it was 890 µg/mL (≈ 1180 µM). Besides, the Activity in test [1] was over 70%. The IC50 in test [1] was determined as 23.8 µM.
